According to publication PMC4672865 (Organic letters, 2015):

Biological target: DNA polymerase β (pol β) (Homo sapiens, UniProt P06746)
Experiment: X-ray crystal structure of ternary complex with DNA
Format: biochemical
In short: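 Standard gel assay of pol β: test compound at variable concentrations against a constant dTTP concentration. An observed rate is determined at each inhibitor concentration, rates are plotted against inhibitor concentration, and the data are fit to a hyperbolic decay curve to calculate Ki. Crystal structures are of ternary complexes of test compound with pol β and DNA.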

Ki [µM]	Compound
2.7	Cc1cn([C@H]2C[C@H](O)[C@@H](COP(=O)(O)CP(=O)(O)NP(=O)(O)O)O2)c(=O)[nH]c1=O [1a, (α,β)-CH2-(β,γ)-NH-dTTP]
23	Cc1cn([C@H]2C[C@H](O)[C@@H](COP(=O)(O)NP(=O)(O)CP(=O)(O)O)O2)c(=O)[nH]c1=O [1b, (α,β)-NH-(β,γ)-CH2-dTTP]
